Reference: ChEMBL document CHEMBL1128497, “Synthesis and in vitro and in vivo antitumor activity of a series of trans platinum antitumor complexes” (J Med Chem, 1995)
Several values for one entry are separate records, joined by “and”; a condition that tells them apart may be missing. Equal entries are not always repeated. Activity calls are given as the source filed them. The rule behind the calls is not given here.

How the values were obtained:
[1] = test system: 41M; assay: In vitro antitumor activity against 41M cell line.; format: functional, cell-based, Homo sapiens
In short: (§1)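 Human ovarian carcinoma monolayers were grown in DMEM with 10% FCS, insulin and hydrocortisone under 10% CO2. Cells were seeded at 5 × 10^3–1 × 10^4 per well and left to attach overnight. Drugs were freshly dissolved in 0.9% saline (1 mM or 500 μM stocks) and added to quadruplicate wells for 96 h. Cell mass was read by SRB staining. IC50 values are means of at least two experiments.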

[2] = test system: 41M; assay: In vitro antitumor activity against 41McisR cell line.; format: functional, cell-based, Homo sapiens; in short: as §1
[3] = test system: A2780; assay: In vitro antitumor activity against A2780cisR cell line.; format: functional, cell-based, Homo sapiens; in short: as §1
[4] = test system: A2780; assay: In vitro antitumor activity against A2780 cell line.; format: functional, cell-based, Homo sapiens; in short: as §1
[5] = test system: CH1; assay: In vitro antitumor activity against CH1cisR cell line.; format: functional, cell-based, Homo sapiens; in short: as §1
[6] = test system: CH1; assay: (§2) In vitro antitumor activity against CH1 cell line.; format: functional, cell-based, Homo sapiens; in short: as §1
[7] = test system: Mus musculus; assay: In Vivo Antitumor activity against the acquired cisplatin-resistant ADJ/PC6 Plasmacytoma (ADJ/PC6cisR) in mice; format: ADME, organism-based
[8] = In vivo antitumor activity by i.p. administration against murine ADJ/PC6 (sc) plasmacytoma.; format: ADME, organism-based; settings: mouse, ip
[9] = test system: SK-OV-3; assay: In vitro antitumor activity against SK-OV-3 cell line.; format: functional, cell-based, Homo sapiens; in short: as §1
[10] = test system: A2780; assay: Resistant factor determined between IC50 of resistant line to that of parental A2780 cell line; format: functional, cell-based; settings: Homo sapiens
In short: (§3)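 Resistance factor is the IC50 in the cisplatin-resistant subline divided by the IC50 in its parent line. IC50s came from a 96 h SRB cytotoxicity assay run in quadruplicate wells.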

[11] = test system: CH1; assay: Resistant factor, determined between IC50 of resistant line to that of CHcisR cell line; format: functional, cell-based; settings: Homo sapiens; CH1cisR; in short: as §3
[12] = test system: Mus musculus; assay: In Vivo Antitumor activity by ip administration against Murine ADJ/PC6 (sc) Plasmacytoma in mice; format: functional, organism-based; settings: Plasma
In short: (§4)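 ADJ/PC6 plasmacytoma (or its cisplatin-resistant subline) was implanted sc as 1 mm3 fragments. On day 20 mice received a single ip injection of drug as a sonicated suspension in arachis oil, at halving doses. Ten days later tumors were dissected and weighed against controls. […] Therapeutic index is MTD/ED90, alongside LD50.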

[13] = test system: 41M; assay: Resistant factor was determined between IC50 of cisplatin-resistant human tumor cell lines to that of […] cell line; format: functional, cell-based; in short: as §3
[14] = test system: Mus musculus; assay: Ability to inhibit Antitumor activity against PXN/109T/CC Human Ovarian Cracinoma xenograft in mice at dose 50 mg/kg by ip administration; format: functional, organism-based; parameters: dose 50 mg/kg
In short: (§5)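 Human ovarian carcinoma xenografts were grown subcutaneously in female Balb C nude mice. Tumors were measured weekly until they doubled their starting volume. Growth delay is the difference in doubling time between treated and control tumors.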

[15] = test system: Mus musculus; assay: Ability to inhibit Antitumor activity against PXN/109T/CC Human Ovarian Cracinoma xenograft in mice at dose 8 mg/kg by ip administration; format: functional, organism-based; parameters: dose 8 mg/kg; in short: as §5
[16] = test system: Mus musculus; assay: Ability to inhibit Antitumor activity against HX/110 Human Ovarian Cracinoma xenograft in mice at dose 2 mg/kg by ip administration; format: functional, organism-based; parameters: dose 2 mg/kg; in short: as §5
[17] = test system: Mus musculus; assay: Ability to inhibit Antitumor activity against OVCAR-3 Human Ovarian Cracinoma xenograft in mice at dose 2 mg/kg by ip administration; format: functional, organism-based; parameters: dose 2 mg/kg; in short: as §5
[18] = test system: Mus musculus; assay: Ability to inhibit Antitumor activity against OVCAR-3 Human Ovarian Cracinoma xenograft in mice at dose 4 mg/kg by ip administration; format: functional, organism-based; parameters: dose 4 mg/kg; in short: as §5
[19] = test system: Mus musculus; assay: Ability to inhibit Antitumor activity against PXN/100 Human Ovarian Cracinoma xenograft in mice at dose 2 mg/kg by ip administration; format: functional, organism-based; parameters: dose 2 mg/kg; in short: as §5
[20] = test system: Mus musculus; assay: Ability to inhibit Antitumor activity against PXN/100 Human Ovarian Cracinoma xenograft in mice at dose 4 mg/kg by ip administration; format: functional, organism-based; parameters: dose 4 mg/kg; in short: as §5
[21] = test system: Mus musculus; assay: Ability to inhibit Antitumor activity against PXN/109T/C Human Ovarian Cracinoma xenograft in mice at dose 2 mg/kg by ip administration; format: functional, organism-based; parameters: dose 2 mg/kg; in short: as §5
[22] = test system: Mus musculus; assay: Ability to inhibit Antitumor activity against PXN/109T/CC Human Ovarian Cracinoma xenograft in mice at dose 2 mg/kg by ip administration; format: functional, organism-based; parameters: dose 2 mg/kg; in short: as §5
[23] = test system: Mus musculus; assay: Ability to inhibit Antitumor activity against SKOV-3 Human Ovarian Cracinoma xenograft in mice at dose 4 mg/kg by ip administration; format: functional, organism-based; parameters: dose 4 mg/kg; in short: as §5
[24] = test system: Mus musculus; assay: Ability to inhibit Antitumor activity against PXN/109T/C Human Ovarian Cracinoma xenograft in mice at dose 4 mg/kg by ip administration; format: functional, organism-based; parameters: dose 4 mg/kg; in short: as §5
[25] = test system: Mus musculus; assay: In Vivo Antitumor activity by ip administration against Murine ADJ/PC6 (sc) Plasmacytoma in mice; - = 90% tumor inhibition not obtained; format: functional, organism-based; settings: Plasma; in short: as §4
[26] = test system: Mus musculus; assay: Ability to inhibit Antitumor activity against PXN/109T/C Human Ovarian Cracinoma xenograft in mice at dose 20 mg/kg by ip administration; format: functional, organism-based; parameters: dose 20 mg/kg; in short: as §5
[27] = test system: Mus musculus; assay: Ability to inhibit Antitumor activity against PXN/109T/C Human Ovarian Cracinoma xenograft in mice at dose 10 mg/kg by ip administration; format: functional, organism-based; parameters: dose 10 mg/kg; in short: as §5
[28] = test system: CH1; assay: as §2; format: functional, cell-based, Homo sapiens; in short: as §1; remark: listed apart in the source

Substance | IC50 [1] | IC50 [2] | IC50 [3] | IC50 [4] | IC50 [5] | IC50 [6] | LD50 [8] | IC50 [9] | RF [10] | RF [11] | ED90 [12] | RF [13] | other results
CISPLATIN [listing 1 of 2 here] | 260 nM | 1200 nM | 5200 nM | 330 nM | 710 nM | 110 nM | 11.3 mg/kg | 4400 nM |  |  |  |  | LD50 [7]: 11 mg/kg
trans-a-Ammine-b,d-dichloro-c,e-dihydrooxy-f-(cyclopentylamine)-platinium (IV) |  |  |  |  |  |  |  |  | 5.5 | 1.7 | 2.5 mg/kg | 1.2 | 
trans-a,f-Dichloro-b,d-bis(cyclohexylamine)-c,e-dihydroxo-platinium (IV) |  |  |  |  |  |  |  |  | 4 | 1.1 | 40 mg/kg | 1.5 | Growth delay [14]: 1.8 days
trans-Amminedichloro(N-methylcyclohexylamine)-platinium (II) | 780 nM | 480 nM | 3600 nM | 460 nM | 1100 nM | 380 nM | 71 mg/kg | 3900 nM |  |  |  |  | 
trans-a-Ammine-b,d-dichloro-c,e-dihydroxo-f-(N-methylcyclohexylamine)-platinium (IV) [listing 1 of 2 here] |  |  |  |  |  |  |  |  | 3.7 | 2.2 | 9.4 mg/kg | 0.7 | Growth delay [15]: 1.1 days
AMMONIO(DICHLORO)[DI(METHYLCARBONYLOXY)]PLATINUM(CYCLOHEXYL)AMMONIUM | 1300 nM | 1200 nM | 3000 nM | 300 nM | 1500 nM | 1100 nM | 35 mg/kg | 4800 nM |  |  |  |  | 
trans-a-ammine-b,d-dichloro-f-(cyclohexylamine)-c,e-dihydroxoplatinium (IV) |  |  |  |  |  |  |  |  |  |  |  |  | Growth delay [16]: 25.5 days; Growth delay [17]: 12 days; Growth delay [18]: 16.8 days; Growth delay [19]: 23.9 days; Growth delay [20]: 63.7 days; Growth delay [21]: 17 days; Growth delay [22]: 5.4 days; Growth delay [23]: 7 days
trans-a-Ammine-b,d-dichloro-c,e-dihydroxo-f-(1,1,3,3-tetramethyl butylamine)-platinium (IV) |  |  |  |  |  |  |  |  | 5.5 | 1.5 | 9.6 mg/kg | 2.1 | 
TRANSPLATIN [listing 1 of 2 here] | 57000 nM | 70000 nM | 260000 nM | 32000 nM | 68500 nM | 30000 nM | 32 mg/kg | 255000 nM |  |  |  |  | 
trans-Amminetetrachloro(quinuclidine)-platinium (IV) |  |  |  |  |  |  |  |  | 1.1 | 1 |  | 1 | Growth delay [24]: 0 days
trans-a-ammine-b,d-dichloro-f-(cyclohexylamine)-c,e-bis-(ethylcarbamato)platinium (IV) |  |  |  |  |  |  |  |  | 3.3 | 1.2 | 185 mg/kg | 0.7 | 
TRANSPLATIN [listing 2 of 2 here] |  |  |  |  |  |  |  |  |  |  |  |  | ED90 [25]: inactive
trans-a-ammine-b,d-dichloro-f-(2-propylamine)-c,e-dihydroxoplatinium (IV) | 3200 nM and 3900 nM | 4600 nM and 9200 nM | 4700 nM and 7200 nM | 540 nM and 990 nM | 5500 nM and 4900 nM | 2400 nM and 1400 nM | 18 mg/kg and 35 mg/kg | 9200 nM and 30500 nM |  |  |  |  | 
trans-a-Ammine-b,d-dichloro-c,e-dihydrooxy-f-(Morphiline)-platinium (IV) |  |  |  |  |  |  |  |  | 4.3 | 1.6 | 94 mg/kg | 2.1 | 
trans-a-Ammine-b,d-dichloro-c,e-dihydroxy-f-(benzylamine)-platinium (IV) [listing 1 of 2 here] |  |  |  |  |  |  |  |  | 4 | 1.7 | 22 mg/kg | 1 | Growth delay [26]: 8.3 days
AMMONIO(DICHLORO)PLATINUM(CYCLOHEXYL)AMMONIUM |  |  |  |  |  |  |  |  |  |  | 1.4 mg/kg |  | 
trans-a-Ammine-b,d-dichloro-c,e-dihydroxo-f-(exo-2-aminonorbornane)-platinium (IV) [listing 1 of 2 here] |  |  |  |  |  |  |  |  | 12 | 1.2 | 4.9 mg/kg | 1 | 
trans-a-Ammine-b,d-dichloro-c,e-dihydroxo-f-(N-methylcyclohexylamine)-platinium (IV) [listing 2 of 2 here] | 2300 nM | 1600 nM | 5000 nM | 1300 nM | 2900 nM | 1300 nM | 29 mg/kg | 6900 nM |  |  |  |  | 
trans-a-Ammine-b,d-dichloro-c,e-dihydroxy-f-(benzylamine)-platinium (IV) [listing 2 of 2 here] | 1300 nM | 1300 nM | 4200 nM | 1100 nM | 1900 nM | 1100 nM | 71 mg/kg | 8200 nM |  |  |  |  | 
CISPLATIN [listing 2 of 2 here] |  |  |  |  |  |  |  |  |  |  | 1.6 mg/kg |  | 
trans-a-Ammine-b,d-dichloro-c,e-dihydroxo-f-(exo-2-aminonorbornane)-platinium (IV) [listing 2 of 2 here] | 1400 nM | 1500 nM | 3000 nM | 250 nM | 1700 nM | 1400 nM | 17.5 mg/kg | 4400 nM |  |  |  |  | 
trans-a-ammine-b,d-dichloro-f-(2-methyl1-2-propylamine)-c,e-dihydroxoplatinium (IV) [listing 1 of 2 here] |  |  |  |  |  |  |  |  |  |  | 4.9 mg/kg and 4.7 mg/kg |  | Growth delay [27]: 13.4 days
trans-a-ammine-b,d-dichloro-f-(2-methyl1-2-propylamine)-c,e-dihydroxoplatinium (IV) [listing 2 of 2 here] | 4500 nM and 1100 nM | 8000 nM and 900 nM | 8500 nM and 4200 nM | 800 nM and 210 nM | 3400 nM and 1620 nM | 740 nM | 35.5 mg/kg and 35 mg/kg | 34000 nM and 4700 nM |  |  |  |  | IC50 [28]: 1100 nM
